Source: PubChem BioAssay (SRMLSC)
PTEN del growth: growth suppression of PTEN-null HCT116, primary screen, cell-based, CellTiter-Glo; AID 827, 2007; viability, % at 10 µM; HCT116 PTEN-null viability, 60 h; active compounds read low; hit rate 1.2% among 140,000;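 active = viability at or below a set limit, 4 SD under the median of all tested compounds, cut at about 3.7% in these data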;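 note: PTEN knockout HCT116 line with beta catenin targeted HCT116 as companion control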
Fibroblast inh: antiproliferative effect on LL 47 fibroblasts – human, LL 47 cells, CellTiter-Glo luminescence, primary screen; viability, % at 10 µM; hit rate 1.1% among 85,000; LL 47 human lung fibroblast viability, ATP luminescence; active compounds read low; AID 719, 2007;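 active = viability at or below 50% in the single dose screen; inactive = viability above 50%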;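 note: compound exposure lasted 72 h before the ATP readout; 100% = median luminescence of untreated cell-only wells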
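Material: human LL 47 lung fibroblast cells; quantity: 1,150 cells/well; medium: IMEM plus 15% FBS; doses: 0.1% DMSO in all compound wells; timing: overnight attachment after seeding, then 72 h compound exposure at 37 °C; detection: CellTiter-Glo luminescence; measure: % viability of median cell-only signal; controls: cell-only wells, no compound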
HUVEC inhibit: inhibitors of HUVEC proliferation, primary screen, cell-based, 384-well; CellTiter-Glo luminescence, 72 h; active compounds read low; viability, % at 10 µM (by protocol); hit rate 1.1% among 86,000; AID 648, 2007;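 active = viability at or below 30%; inactive = viability above 30%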;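 note: 100% = median luminescence of DMSO-only cell control wells on each plate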
bCat KO growth: primary screen for growth suppressors in beta-catenin knockout HCT116 cells (colon tumor, human). viability, % at 10 µM. hit rate 1.5% among 140,000. HCT116 beta-catenin knockout viability, CellTiter-Glo, 60 h; active compounds read low. AID 818, 2007;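 active = viability at or under a set limit, the compound median less 4 SD, cut at about 6% in these data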;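 note: 0% = Hyamine 1622 control at 20 µM and 100% = untreated cell control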
H69AR inhibit: proliferation blockers of H69AR lung cancer cells, primary screen, cell-based, human, 86K library | H69AR lung tumor viability, ATP luminescence, 72 h; active compounds read low | viability, % at 10 µM | hit rate 6% among 85,000;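 active = viability at or below 40%; inactive = viability above 40%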;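 note: multidrug resistant small cell line overexpressing MRP-1 efflux transporter; 100% = mean luminescence of untreated control wells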
Numbers without * were called inactive; . = no result shown. This is one part of a sample in which hits are shown more often than they occur.

SMILES | PTEN del growth | Fibroblast inh | HUVEC inhibit | bCat KO growth | H69AR inhibit
O=C(COC(=O)C1CC(O)CN1C(=O)Oc1ccccc1)c1ccc(Br)cc1 (centres undefined) | 97.0 | . | . | 88.7 | .
CNC(=S)Nc1cc(OC)ccc1OC | 92.1 | . | . | 85.2 | .
c1ccc(-c2noc(-c3ccc4c(c3)OCO4)n2)nc1 | 12.3 | 104.0 | 29.3* | 10.8 | 23.3*
CCOc1ccc(Br)cc1S(=O)(=O)Nc1ccc(NC(=O)c2ccccc2F)cc1 | 62.7 | . | . | 69.7 | .
CN1CCN(C(=O)c2ccc(COc3ccc(Cl)cc3Cl)cc2)CC1 | 77.4 | 86.2 | 12.9* | 77.8 | 75.0
Cc1cc(C(F)(F)F)n2nc(C)c(-c3ccc(Cl)cc3)c2n1 | 97.9 | . | . | 88.0 | .
Cc1ccc(F)cc1NC(=S)NCCc1ccccc1 | 82.7 | . | . | 86.7 | .
CCn1c(SCc2ccc(C#N)cc2)nnc1-c1ccc(S(=O)(=O)N2CCCCC2)cc1 | 66.4 | 86.5 | 75.4 | 74.8 | 33.7*
CC1=CC(C)(C)N2C(=O)C3(C(C#N)=C(N)Oc4cc(O)ccc43)c3c(C)c(C)cc1c32 (centres undefined) | 47.4 | 77.7 | 4.8* | 61.6 | 4.4*
CCc1ccc(-c2nc(CN3CCC(C(=O)NCCc4ccc(OC)c(OC)c4)CC3)c(C)o2)cc1 | 15.4 | 89.5 | 55.4 | 2.0* | 69.3
O=C(N/N=C/c1cccc(F)c1)c1c(O)c2c([nH]c1=O)CCCC2 | 95.8 | . | . | 90.2 | .
COC(=O)COc1cccc2c(=O)n(CC(=O)NCCc3ccccc3)ccc12 | 95.7 | . | . | 94.6 | .
COc1ccc(CCNC(=O)c2ccc3nc(-c4ccco4)c(-c4ccco4)nc3c2)cc1OC | 56.3 | 101.7 | 47.5 | 63.6 | 17.9*
C=CCn1c(C)cc(C(=O)Cn2ncc(Cl)c(Cl)c2=O)c1C | 1.4* | . | . | 1.7* | .
N#Cc1cnn(-c2ncnc3sc(-c4ccccc4)cc23)c1N | 89.3 | 95.7 | 73.5 | 88.0 | 36.0*
O=C(NN1CCOCC1)c1cc(-c2cccs2)nc2ccccc12 | 94.3 | . | . | 91.8 | .
CC1=C(C(=O)Nc2ccccc2)C(c2ccncc2)C(C#N)=C(SCC(=O)Nc2ccccc2)N1 (centres undefined) | 93.2 | 102.4 | 90.8 | 86.6 | 10.8*
O=C(CCc1nc(-c2ccccc2F)no1)Nc1ccc(Oc2ccccc2)cc1 | 15.1 | 60.3 | 32.3 | 8.9 | 29.5*
COc1ccc(C)cc1N1C(=N)/C(=C2/Nc3ccccc3S2)C(c2ccccc2)C1=O (centres undefined) | 1.7* | . | . | 1.6* | .
CC(C)c1ccc(C2C(C#N)=C(N)N3C(=C2C#N)Sc2ccccc23)cc1 (centres undefined) | 87.4 | 113.8 | 97.3 | 80.9 | 89.9
CCOc1cc(CNCCc2ccc(S(N)(=O)=O)cc2)cc(Cl)c1OCc1ccccc1 | 1.9* | . | . | 1.5* | .
Cc1ccc2nc(N(CCCN(C)C)C(=O)c3cc4ccccc4oc3=O)sc2c1 | 90.2 | . | . | 84.4 | .
CCN(CC)S(=O)(=O)c1cccc(C(=O)Nc2nc3cc4c(cc3s2)OCCO4)c1 | 54.3 | 95.0 | 104.0 | 39.4 | 22.5*
O=C1C2=C(NC(=S)NC2c2ccc(Cl)cc2)NC(c2ccc(Cl)cc2)N1c1ccc(Cl)cc1 (centres undefined) | 22.4 | 97.8 | 7.6* | 13.2 | 0.1*
C=CCNC(=O)CCCc1ccccc1 | 68.8 | 101.0 | 100.3 | 71.5 | 1.4*
SMILES | PTEN del growth | Fibroblast inh | HUVEC inhibit | bCat KO growth | H69AR inhibit
N#C/C(=C/c1ccccc1[N+](=O)[O-])C(=O)NCc1ccco1 | 77.6 | . | . | 77.9 | .
CC(=O)[C@@]1(O)CC[C@H]2[C@@H]3C[C@H](C)C4=CC(=O)CC[C@]4(C)[C@H]3CC[C@@]21C | 74.0 | 87.2 | 94.1 | 62.8 | 6.9*
COc1cc(CNC2CCCC2)cc(OC)c1OC | 101.7 | 105.2 | 86.9 | 106.8 | 90.3
CCOC(=O)Cc1csc(NC(=O)c2c(O)c3ccccc3n(CC(C)C)c2=O)n1 | 15.8 | 103.7 | 86.1 | 18.8 | 16.9*
C=CCn1c(SCC(=O)c2c(N)n(C)c(=O)n(C)c2=O)nc2sc(C)c(C)c2c1=O | 94.0 | . | . | 98.6 | .
CCC1CCCCN1C(=O)CSc1nnc(-c2c[nH]c3ccccc23)o1 (centres undefined) | 79.5 | 93.4 | 108.5 | 75.2 | 34.5*
CC(C)c1nc(SCC(=O)N2CCCC2)c2ccccc2n1 | 75.1 | 81.9 | 84.5 | 72.0 | 29.0*
C=CCNC1=C(Cl)C(=O)N(c2ccccc2Cl)C1=O | 105.0 | 97.4 | 102.1 | 91.2 | 99.2
O=[N+]([O-])c1cccc(/C=C/c2nc3ccc([N+](=O)[O-])cc3[nH]2)c1 | 3.7* | . | . | 9.3 | .
CC(=O)/C(CN1CCCCC1)=N\O | 94.9 | 98.3 | 93.2 | 117.0 | 101.9
CCOC(=O)c1ccc(N=Cc2nc(-c3ccccc3)oc2OC(C)=O)cc1 | 94.4 | 97.1 | 55.0 | 89.6 | 18.9*
COc1ccc(N2C(=O)NC3CC2(C)Oc2ccc(Cl)cc23)cc1OC (centres undefined) | 71.8 | 91.4 | 95.8 | 76.9 | 26.3*
Cc1cc2c(N3CCCCC3C)ncnc2s1 (centres undefined) | 81.7 | 94.4 | 102.3 | 77.0 | 36.8*
CCC1CCc2c(sc(NC(=O)C3c4ccccc4Oc4ccccc43)c2C(N)=O)C1 (centres undefined) | 71.2 | . | . | 83.8 | .
O=C(NC(=S)NC(c1ccccc1)c1ccncc1)c1ccccc1 (centres undefined) | 82.8 | . | . | 89.1 | .
CCNC1=C(Cl)C(=O)c2ccccc2C1=O | 30.6 | 69.0 | 100.9 | 19.4 | 41.3
CCOC(=O)C1=C(C)C(c2ccccc2O)NC(=O)N1 (centres undefined) | 101.9 | 97.2 | 87.4 | 92.8 | 88.2
Cc1ccc(S(=O)(=O)N2CCN(C(=O)CSc3ncc(C(F)(F)F)cc3Cl)CC2)cc1 | 45.0 | 88.8 | 76.7 | 51.0 | 6.2*
Cc1cc(-n2nc(C)cc2C)n2nc(C)c(-c3ccc(Cl)cc3)c2n1 | 21.9 | 46.4* | 82.7 | 16.1 | 44.3
CN1CCN(CC(=O)Nc2nnc(-c3cccs3)s2)CC1 | 93.0 | . | . | 91.5 | .
Cc1nonc1NC(=O)CSc1nc(C2CCCCC2)nc2ccccc12 | 49.6 | 68.1 | 94.4 | 44.8 | 14.7*
O=[N+]([O-])c1cccnc1N1CCC(c2cc(-c3cccc(C(F)(F)F)c3)n[nH]2)CC1 | 48.7 | 100.8 | 3.7* | 64.6 | 34.0*
COc1cc(CNC2CCCC2)cc(Cl)c1OCc1ccccc1Cl | 1.6* | . | . | 1.2* | .
CC1=CC(C)(C)Nc2ccc(OC(=O)c3cccnc3)cc21 | 1.1* | 23.2* | 53.3 | 0.7* | 2.6*
O=C(NN1CCOCC1)c1cc(-c2ccc(Cl)c(Cl)c2)nc2ccccc12 | 81.7 | . | . | 86.3 | .
CC(C)c1ccc(N=c2c([N+](=O)[O-])nn(-c3ccc4c(c3)OCCO4)n2O)cc1 | 86.8 | . | . | 87.8 | .
COc1cc(NC(=O)CN(C)C2CCCCC2)c(C)cc1[N+](=O)[O-] | 86.3 | . | . | 84.2 | .
Cn1cccc1C(C(=O)NC1CCCCC1)N(C(=O)Cc1cccs1)c1ccc2c(c1)OCO2 (centres undefined) | 101.4 | 80.5 | 85.4 | 100.0 | 28.3*
CC(=O)/C=C1\SC(CC(=O)O)C(=O)N1c1ccccc1 (centres undefined) | 104.5 | . | . | 100.6 | .
CCN(CC)c1ccc(NC(=O)c2cccc(F)c2)c(C)c1 | 21.5 | 52.2 | 60.1 | 16.2 | 27.7*
